For orientation: half-life means how long it takes for the measured level to halve. Read a low half-life as rapid decline. The term bioavailability denotes the share of a dose that reaches the circulation, judged against a reference dose that is usually intravenous. A higher bioavailability goes with much systemic uptake. By AUC(0-inf) is commonly meant the area under the concentration-time curve extrapolated to infinity. Read a low AUC(0-inf) as low exposure. A word on the AUC(0-t): it is exposure summed from dosing to a finite time, without extrapolation to infinity. The low end stands for less exposure, the high end for more exposure.

Where two headings read alike, the source gives them in different places.

The test system of data set [1] is CYP3A4 enzyme. Particulars: cited from earlier work.
Data set [2] can be described thus: Stability and adsorption of the venetoclax microdose solution. Particulars: during formulation and process development. The data set is classed as physicochemical.
The conditions of data set [3]: cited from earlier work.
The format of data set [4] is in vivo, human. Particulars: for Tmax: healthy female subjects, median (range); for bioavailability: oral. The procedure, abridged: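 Healthy female volunteers fasted about 10 h, then took a 100 mg oral tablet. A 13C-labeled microdose (15 µg/ml target, PEG-400 solution diluted in saline, filtered) was infused i.v. 4 h later. Plasma was sampled predose and 1–72 h post-oral, and 5–30 min post-i.v. Concentrations were measured by LC-MS/MS against a 0.0300–15.0 ng/ml calibration (1/x² weighting). Noncompartmental analysis used the actual i.v. dose, assayed from the unflushed infusion line.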

Setting [5] is: 100 mg venetoclax oral tablet, fasting, N = 12, mean (%CV).
Where [6] appears, read: female, human, plasma, po, 100 mg.
The mark [7] stands for this setting: 100 µg 13C-venetoclax solution for IV infusion, N = 11, mean (%CV).
The mark [8] stands for this setting: 100 µg 13C-venetoclax solution for IV infusion, actual dose, N = 11, mean (%CV).

Take `CC1(C)CCC(CN2CCN(c3ccc(C(=O)NS(=O)(=O)c4ccc(NCC5CCOCC5)c([N+](=O)[O-])c4)c(Oc4cnc5[nH]ccc5c4)c3)CC2)=C(c2ccc(Cl)cc2)C1` [venetoclax]: the metabolism result in data set [1] was “predominantly metabolized by the CYP3A4 enzyme”. The “adsorptive losses on the infusion line” value in data set [2] is 1 to 2 µg/mL. Moreover, in data set [3], the pharmacokinetic linearity entry is “linear between 150 and 800 mg dose”; the terminal half-life is 16 h; the “time to reach Cmax after dosing” value is 6 to 8 h. For the same compound, in data set [4] (setting [5]), the AUCinf/dose is recorded as 19.3 (45%) (ng·h/ml)/mg and the Cmax/dose is recorded as 1.49 (47%) (ng/ml)/mg. For the same compound, the Tmax in data set [4] (100 mg venetoclax oral tablet, fasting, N = 12) was 4.2 (4.0–6.0) h. In data set [4] (female, human, plasma, iv, 100 µg, t 1/2, 100 µg 13C-venetoclax solution for IV infusion, N = 11, harmonic mean (pseudo %CV)), this compound gave a half-life of approximately 14 h. Also, the bioavailability in data set [4] (female, human, plasma, 100 mg) turned out to be 5.4%. Further, in data set [4] (setting [6]), the AUC(0-inf) was determined as 1930 ng·h/mL, the AUC(0-t) was 1850 ng·h/mL and the Cmax amounted to 149 ng/mL. Besides, the Tmax in data set [4] (female, human, plasma, po, 100 mg, Tmax, 100 mg venetoclax oral tablet, fasting, N = 12) is approximately 4 h. Besides, in data set [4] (female, human, plasma, po, 100 mg, t 1/2, 100 mg venetoclax oral tablet, fasting, N = 12, harmonic mean (pseudo %CV)), the half-life is approximately 14 h. In data set [4] (from hepatic extraction ratio), the “fraction metabolized by the liver in a single pass” value came out at 6%. The bioavailability in data set [4] (human, plasma) lay within 18 to 28%.

In the case of [^13C7]‐venetoclax [^13C‐venetoclax], the “t 1/2” value in data set [4] (100 µg 13C-venetoclax solution for IV infusion, N = 11, harmonic mean (pseudo %CV)) is 14.4 (5.5) h. In data set [4] (setting [7]), the AUCinf is 0.036 (39%) µg·h/ml, the AUCt is listed as 0.034 (37%) µg·h/ml and the Cmax is 0.019 (19%) µg/ml. Moreover, in data set [4] (setting [8]), the AUCinf/dose was 324 (37%) (ng·h/ml)/mg, the AUCt/dose is recorded as 310 (36%) (ng·h/ml)/mg and the Cmax/dose was 176 (16%) (ng/ml)/mg.

The values are drawn from article PMC8742638 (Clinical and Translational Science, 2021).
